Reference: ChEMBL document CHEMBL1123430, “Potential tumor- or organ-imaging agents. 26. Polyiodinated 2-substituted triacylglycerols as hepatographic agents” (J Med Chem, 1986)

Assays:
Rattus norvegicus [1] = assay: Distribution of radioactivity of radiolabeled compound in blood of female rats 5 minutes after intravenous administration; type: ADME, organism-based; settings: in vivo
Rattus norvegicus [2] = assay: Distribution of radioactivity of radiolabeled compound in heart of female rats 30 minutes after intravenous administration; type: ADME, organism-based; settings: in vivo, 0.5 h
Rattus norvegicus [3] = assay: Distribution of radioactivity of radiolabeled compound in blood of female rats 30 minutes after intravenous administration; type: ADME, organism-based; settings: in vivo, 0.5 h
Rattus norvegicus [4] = assay: Distribution of radioactivity of radiolabeled compound in heart of female rats 5 minutes after intravenous administration; type: ADME, organism-based; settings: in vivo
Rattus norvegicus [5] = assay: Distribution of radioactivity of radiolabeled compound in kidney of female rats 30 minutes after intravenous administration; type: ADME, organism-based; settings: in vivo, 0.5 h
Rattus norvegicus [6] = assay: Distribution of radioactivity of radiolabeled compound in kidney of female rats 5 minutes after intravenous administration; type: ADME, organism-based; settings: in vivo
Rattus norvegicus [7] = assay: Distribution of radioactivity of radiolabeled compound in liver of female rats 30 minutes after intravenous administration; type: ADME, organism-based; settings: in vivo, 0.5 h
Rattus norvegicus [8] = assay: Distribution of radioactivity of radiolabeled compound in liver of female rats 5 minutes after intravenous administration; type: ADME, organism-based; settings: in vivo
Rattus norvegicus [9] = assay: Distribution of radioactivity of radiolabeled compound in lung of female rats 30 minutes after intravenous administration; type: ADME, organism-based; settings: in vivo, 0.5 h
Rattus norvegicus [10] = assay: Distribution of radioactivity of radiolabeled compound in lung of female rats 5 minutes after intravenous administration; type: ADME, organism-based; settings: in vivo
Rattus norvegicus [11] = assay: Percentage […]/CH3OH extract of the radiolabeled compound in rat liver 30 minutes after iv administration (+/-SEM); type: functional
How it was run: (§1)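 Liver and plasma were taken at 5 or 30 min. Plasma was extracted by a modified Folch procedure, and liver was homogenized and extracted. Extracts were run on TLC in hexane/ethyl acetate (5:2) for esters or THF/hexane (1:1) for acids, with unlabeled compound as reference. Plates were cut into 1-cm strips and counted. Values are percent ± SEM, n = 3-5.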

Rattus norvegicus [12] = assay: Percentage […]/CH3OH extract of the radiolabeled compound in rat liver 5 minutes after iv administration (+/-SEM); type: functional; how it was run: as §1
Rattus norvegicus [13] = assay: Percentage […]/CH3OH extract of the radiolabeled compound in rat plasma 30 minutes after iv administration (+/-SEM); type: functional; how it was run: as §1
Rattus norvegicus [14] = assay: Percentage […]/CH3OH extract of the radiolabeled compound in rat plasma 5 minutes after iv administration (+/-SEM); type: functional; how it was run: as §1
Rattus norvegicus [15] = assay: Percentage parent compound in rat liver 30 minutes after iv administration of the radiolabeled compound by thin-layer chromatography; type: functional; how it was run: as §1
Rattus norvegicus [16] = assay: Percentage parent compound in rat liver 5 minutes after iv administration of the radiolabeled compound by thin-layer chromatography; type: functional; how it was run: as §1
Rattus norvegicus [17] = assay: Percentage parent compound in rat plasma 30 minutes after iv administration of the radiolabeled compound by thin-layer chromatography; type: functional; how it was run: as §1
Rattus norvegicus [18] = assay: Percentage parent compound in rat plasma 5 minutes after iv administration of the radiolabeled compound by thin-layer chromatography; type: functional; how it was run: as §1
Rattus norvegicus [19] = assay: Polyacrylamide Gel Electrophoresis (PAGE) analysis of rat plasma after intravenous administration of radiolabeled compound concentration of below albumin […]; type: functional, organism-based
How it was run: (§2)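 ¹²⁵I-labeled compound, radioiodinated by exchange in a pivalic acid melt, solubilized in normal saline with Tween 20 and given iv to adult female Sprague–Dawley rats (200–250 g), 5–30 μCi/animal, 3–4 rats per time point. Plasma was run on polyacrylamide gels. Gels were sectioned and gamma counted. Radioactivity per band (stacking gel, LDL, HDL, albumin, below albumin) is given as % of total applied; mean ± SEM, n = 3-5.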

Rattus norvegicus [20] = assay: Polyacrylamide Gel Electrophoresis (PAGE) analysis of rat plasma 30 minutes after intravenous administration of radiolabeled compound (below albumin); type: functional, organism-based
How it was run: (§3)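 Gels were sectioned and counted in a γ counter. Radioactivity in each band (stacking gel, LDL, HDL, albumin, below albumin) is expressed as a percentage of the total radioactivity applied to the gel, ± SEM, n = 3-5.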

Rattus norvegicus [21] = assay: Polyacrylamide Gel Electrophoresis (PAGE) analysis of rat plasma 30 minutes after intravenous administration of radiolabeled compound in albumin; type: functional, organism-based; how it was run: as §3
Rattus norvegicus [22] = assay: Polyacrylamide Gel Electrophoresis (PAGE) analysis of rat plasma 30 minutes after intravenous administration of radiolabeled compound in high density lipoprotein; type: functional, organism-based; how it was run: as §3
Rattus norvegicus [23] = assay: Polyacrylamide Gel Electrophoresis (PAGE) analysis of rat plasma 30 minutes after intravenous administration of radiolabeled compound in low-density lipoprotein; type: functional, organism-based; how it was run: as §3
Rattus norvegicus [24] = assay: Polyacrylamide Gel Electrophoresis (PAGE) analysis of rat plasma 30 minutes after intravenous administration of radiolabeled compound in stacking gel; type: functional, organism-based; how it was run: as §3
Rattus norvegicus [25] = assay: Polyacrylamide Gel Electrophoresis (PAGE) analysis of rat plasma 5 minutes after intravenous administration of radiolabeled compound (below albumin); type: functional, organism-based; how it was run: as §2
Rattus norvegicus [26] = assay: Polyacrylamide Gel Electrophoresis (PAGE) analysis of rat plasma 5 minutes after intravenous administration of radiolabeled compound in high density lipoprotein; type: functional, organism-based; how it was run: as §2
Rattus norvegicus [27] = assay: Polyacrylamide Gel Electrophoresis (PAGE) analysis of rat plasma 5 minutes after intravenous administration of radiolabeled compound in low-density lipoprotein; type: functional, organism-based; how it was run: as §2
Rattus norvegicus [28] = assay: Polyacrylamide Gel Electrophoresis (PAGE) analysis of rat plasma 5 minutes after intravenous administration of radiolabeled compound in stacking gel; type: functional, organism-based; how it was run: as §2
Rattus norvegicus [29] = assay: Polyacrylamide Gel Electrophoresis (PAGE) analysis of rat plasma 5 min after intravenous administration of radiolabeled compound in albumin; type: functional, organism-based; how it was run: as §3
Rattus norvegicus [30] = assay: Distribution of radioactivity of radiolabeled compound in lung of female rats 5 minutes after intravenous administration at; type: ADME, organism-based; settings: in vivo
Rattus norvegicus [31] = assay: Percentage […]/CH3OH extract of the radiolabeled compound in rat liver 30 minutes after iv administration; type: functional; how it was run: as §1
Rattus norvegicus [32] = assay: Percentage […]/CH3OH extract of the radiolabeled compound in rat liver 5 minutes after iv administration; type: functional; how it was run: as §1
Rattus norvegicus [33] = assay: Percentage […]/CH3OH extract of the radiolabeled compound in rat plasma 30 minutes after iv administration; type: functional; how it was run: as §1
Rattus norvegicus [34] = assay: Percentage […]/CH3OH extract of the radiolabeled compound in rat plasma 5 minutes after iv administration; type: functional; how it was run: as §1
Rattus norvegicus [35] = assay: Polyacrylamide Gel Electrophoresis (PAGE) analysis of rat plasma 30 minutes after intravenous administration of radiolabeled in stacking gel; type: functional, organism-based; how it was run: as §3
Rattus norvegicus [36] = assay: Polyacrylamide Gel Electrophoresis (PAGE) analysis of rat plasma 30 min after intravenous administration of radiolabeled compound ( below albumin); type: functional, organism-based; how it was run: as §3
Rattus norvegicus [37] = assay: Polyacrylamide Gel Electrophoresis (PAGE) analysis of rat plasma 30 min after intravenous administration of radiolabeled compound inlow density lipoprotein; type: functional, organism-based; how it was run: as §3
Rattus norvegicus [38] = assay: Polyacrylamide Gel Electrophoresis (PAGE) analysis of rat plasma 5 minutes after intravenous administration of radiolabeled compound (below albumin ); type: functional, organism-based; how it was run: as §2
Rattus norvegicus [39] = assay: Polyacrylamide Gel Electrophoresis (PAGE) analysis of rat plasma 5 minutes after intravenous administration of radiolabeled compound at in high density lipoprotein; type: functional, organism-based; how it was run: as §2
Rattus norvegicus [40] = assay: Polyacrylamide Gel Electrophoresis (PAGE) analysis of rat plasma 30 min after intravenous administration of radiolabeled compound at in high density; type: functional, organism-based; how it was run: as §3
Rattus norvegicus [41] = assay: Polyacrylamide Gel Electrophoresis (PAGE) analysis of rat plasma 30 min after intravenous administration of radiolabeled compound in albumin; type: functional, organism-based; how it was run: as §3
Rattus norvegicus [42] = assay: Polyacrylamide Gel Electrophoresis (PAGE) analysis of rat plasma 5 min after intravenous administration of radiolabeled compound concentration of albumin; type: functional, organism-based; how it was run: as §3

Row | Structure (SMILES) | Dose (Rattus norvegicus [1]) | Dose (Rattus norvegicus [2]) | Dose (Rattus norvegicus [3]) | Dose (Rattus norvegicus [4]) | Dose (Rattus norvegicus [5]) | Dose (Rattus norvegicus [6]) | Dose (Rattus norvegicus [7]) | Dose (Rattus norvegicus [8]) | Dose (Rattus norvegicus [9]) | Activity (Rattus norvegicus [15]) | Activity (Rattus norvegicus [16]) | Activity (Rattus norvegicus [17]) | Activity (Rattus norvegicus [18]) | Concentration (Rattus norvegicus [27]) | Concentration (Rattus norvegicus [28]) | also measured
1 | CCCCCCCCCCCCCCCC(=O)OCC(COC(=O)CCCCCCCCCCCCCCC)OC(=O)CCc1c(I)cc(I)c(N)c1I | 5.99% | 2.43% | 3.23% | 1.34% | 1.65% | 1.18% | 1.22% | 1.74% | 0.93% | 47.7% | 72.5% | 86.1% | 75.5% | 20.2% | 4.6% | Dose (Rattus norvegicus [10]): 1.2%; Activity (Rattus norvegicus [11]): 52.1%; Activity (Rattus norvegicus [12]): 68.4%; Activity (Rattus norvegicus [13]): 69.4%; Activity (Rattus norvegicus [14]): 79.1%; Concentration (Rattus norvegicus [19]): 69.4 [middle of 4 runs]; Concentration (Rattus norvegicus [20]): 4.4; Concentration (Rattus norvegicus [21]): 27; Concentration (Rattus norvegicus [22]): 48.9%; Concentration (Rattus norvegicus [23]): 15.7%; Concentration (Rattus norvegicus [24]): 4%; Concentration (Rattus norvegicus [25]): 2.4; Concentration (Rattus norvegicus [26]): 57.1; Concentration (Rattus norvegicus [29]): 14.6
2 | CCCCCCCCCCCCCCCC(=O)OCC(COC(=O)CCCCCCCCCCCCCCC)OC(=O)CCCCCCCCCCCc1c(I)cc(I)c(N)c1I | 2.5% | 0.7% | 1.12% | 0.73% | 1.21% | 0.59% | 5.22% | 6.62% | 1.84% | 42.9% | 46.4% | 34% | 43.2% | 26% | 6.9% | Dose (Rattus norvegicus [30]): 1.73%; Activity (Rattus norvegicus [31]): 61.2%; Activity (Rattus norvegicus [32]): 40.9%; Activity (Rattus norvegicus [33]): 54.8%; Activity (Rattus norvegicus [34]): 81.8%; Concentration (Rattus norvegicus [35]): 13.2; Concentration (Rattus norvegicus [36]): 12.5; Concentration (Rattus norvegicus [37]): 9.7; Concentration (Rattus norvegicus [38]): 3; Concentration (Rattus norvegicus [39]): 33.3%; Concentration (Rattus norvegicus [40]): 15.6%; Concentration (Rattus norvegicus [41]): 48.9; Concentration (Rattus norvegicus [42]): 30.8
